Assay results published in ChEMBL document CHEMBL1132620, “Piperazine imidazo[1,5-a]quinoxaline ureas as high-affinity GABAA ligands of dual functionality” (J Med Chem, 1999).
Activity calls are given as the source filed them. No cut-off for these calls is given here.

Key:
[1] = target: T1, GABA-A receptor; alpha-1/beta-2/gamma-2 (Homo sapiens) (UniProt P14867+P47870+P18507); test: (§1) In vitro GABA-mediated chloride current in A293 cells expressing GABA-A benzodiazepine receptor alpha-1-beta-2-gamma-2 subunits at 5 uM; type: functional, cell-based; details: HEK293
Mus musculus [2] = species on record: Mus musculus; test: Ability to antagonize the muscle relaxation effect in mice caused by a benzodiazepine full agonist, triazolam.; type: functional
Method in brief: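 Muscle relaxation induced by triazolam; test compound and triazolam given separately, traction scored 30 min after dosing; ED50 for blocking the relaxant effect.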

[3] = target: T2, GABA-A receptor; anion channel (Rattus norvegicus) (UniProt O09028+P15431+P18506+P18508+P19969+P20236+P23574+P23576+P28471+P28473+P30191+P62813+P63079+P63138+Q91ZM7+Q9ES14); test: Inhibition of [35S]TBPS binding to GABA-A Benzodiazepine receptor of rat brain membranes; type: cell membranes; details: Membrane
Rattus norvegicus = test: In vivo efficacy evaluated for ability to antagonize metrazole induced clonic convulsions in rat after ip injection; type: functional
Mus musculus [4] = test: In vivo efficacy is evaluated by percent control of cerebellar GMP levels in (drug+stress) treated mice/mice under stress; type: functional; parameters: concentration or dose not given beside the values
Method in brief: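 Male CF-1 mice given drug orally in vehicle 122 before electric footshock stress, controls given vehicle (1 mL/100 g); killed 30 min after treatment; cerebellum homogenized in 1% perchloric acid, iced 30 min, boiled 5 min, spun 17000g 20 min; supernatant cGMP by radioimmunoassay, expressed as % of stress control.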

Mus musculus [5] = test: In vivo acute electroshock physical dependence activity in mice; Not active.; type: functional, organism-based
[6] = target: T2, GABA-A receptor; anion channel (Rattus norvegicus); test: (§2) Displacement of [3H]flunitrazepam from GABA-A benzodiazepine receptor of rat cortical membranes; type: cell membranes; parameters: concentration or dose not given beside the values; details: Membrane, concentration not given here
Method in brief: (§3)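 Rat membranes incubated 60 min at 4 °C with [3H]flunitrazepam, 50 µg membrane protein and graded test drug in 200 µL containing NaCl, 10 mM Hepes/Tris pH 7.4 and 1 mM MgCl2; bound ligand separated by rapid filtration on GF/B; mean affinity, SE ≤10% of mean.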

[7] = target: T2, GABA-A receptor; anion channel (Rattus norvegicus); test: Shift in [35S]TBPS binding to GABA-A Benzodiazepine receptor of rat brain membrane
[8] = target: T1, GABA-A receptor; alpha-1/beta-2/gamma-2 (Homo sapiens); test: as §1; type: functional, cell-based; details: HEK293; remark: listed apart in the source
Mus musculus [9] = test: In vivo acute electroshock physical dependence activity in mice; Active; type: functional, organism-based
[10] = target: GABA-A receptor; anion channel; test: as §2; type: cell membranes, Membrane; method in brief: as §3
[11] = target: GABA A receptor alpha-3/beta-2/gamma-2 (Homo sapiens) (UniProt P47870+P18507+P34903); test: In vitro GABA-mediated chloride current in A293 cells expressing GABA-A benzodiazepine receptor alpha-3-beta-2-gamma-2 subunits at 5 uM; type: functional, cell-based; details: HEK293

SMILES | Change in Cl- current [1] | Shift [3] | inhibition [6] | Shift [7] | Change in Cl- current [8] | Ki [10] | Change in Cl- current [11] | ED50 (Mus musculus [2]) | ED50 (Rattus norvegicus) | Control (Mus musculus [4]) | Acute electroshock activity (Mus musculus [5]) | Acute electroshock activity (Mus musculus [9])
CN(C)C(=O)N1Cc2c(-c3noc(C4CC4)n3)ncn2-c2ccccc21 [PNU-91571] | 0.68 | 0.69 | – | – | – | – | – | 1 mg/kg | 21 mg/kg | 61% | inactive | –
Cc1ccc2c(c1)N(C(=O)N1CCN[C@@H](C)C1)Cc1c(C(=O)OC(C)(C)C)ncn1-2 | 0.4 | – | 32% | 0.59 | 1.1 | 17.9 nM | – | > 30 mg/kg | 25 mg/kg | 55% | – | Active
C[C@@H]1CN(C(=O)N2Cc3c(C(=O)OC(C)(C)C)ncn3-c3ccc(C(F)(F)F)cc32)C[C@H](C)N1C | 0.81 | – | 17% | 0.26 | – | 31.4 nM | – | 21.8 mg/kg | 6.2 mg/kg | – | – | Active
C[C@H]1NCCN(C(=O)N2Cc3c(C(=O)OC(C)(C)C)ncn3-c3ccc(Cl)cc32)[C@H]1C | 0 | – | 78% | 0.27 | 0.7 | 2.34 nM | – | > 30 mg/kg | 0.7 mg/kg | 70% | – | Active
C[C@H]1CN(C(=O)N2Cc3c(C(=O)OC(C)(C)C)ncn3-c3ccc(C(F)(F)F)cc32)CCN1 | 0.7 | – | 21% | 0.54 | 0.8 | 42.8 nM | – | > 30 mg/kg | 25 mg/kg | 82% | inactive | –
CC1CN(C)CC(C)N1C(=O)N1Cc2c(C(=O)OC(C)(C)C)ncn2-c2ccc(Cl)cc21 (stereo not drawn) | 1.71 | – | 32% | 1.02 | – | 90.2 nM | 0.69 | > 30 mg/kg | 6.2 mg/kg | 100% | inactive | –
C[C@H]1CN(C(=O)N2Cc3c(C(=O)OC(C)(C)C)ncn3-c3ccc(Cl)cc32)CCN1 | 0.1 | – | 74% | 0.12 | 0.8 | 6.71 nM | – | > 30 mg/kg | 1.2 mg/kg | 56% | – | Active
C[C@@H]1CN(C(=O)N2Cc3c(C(=O)OC(C)(C)C)ncn3-c3cccc(Cl)c32)C[C@H](C)N1C | 0.71 | – | 49% | 0.22 | – | 56.3 nM | – | > 30 mg/kg | > 50 mg/kg | 102% | inactive | –
CC(C)(C)OC(=O)c1ncn2c1CN(C(=O)N1CCOCC1)c1ccccc1-2 | 0.14 | 0 | – | – | – | 2.47 nM | – | – | > 50 mg/kg | – | – | –
CN(C)C(=O)N1Cc2c(C(=O)OC(C)(C)C)ncn2-c2ccc(Cl)cc21 | 0.35 | 0.51 | – | – | – | 5.56 nM | – | – | 10.5 mg/kg | – | – | –
CC(C)(C)OC(=O)c1ncn2c1CN(C(=O)N1CCN(C3CC3)CC1)c1cc(Cl)ccc1-2 | 0.75 | – | 24% | 0.76 | 0.42 | 5.39 nM | – | > 30 mg/kg | 12.5 mg/kg | – | inactive | –
CCCC(=O)O.CCN1[C@H](C)CN(C(=O)N2Cc3c(C(=O)OC(C)(C)C)ncn3-c3ccc(Cl)cc32)C[C@@H]1C | 0.5 | – | 84% | 0.15 | 0.94 | 10.5 nM | – | > 30 mg/kg | 3.7 mg/kg | 88% | inactive | –
CN1CCN(C(=O)N2Cc3c(C(=O)OC(C)(C)C)ncn3-c3ccc(Cl)cc32)CC1(C)C | 0.5 | – | 11% | 0.21 | 1.1 | 4.35 nM | – | > 30 mg/kg | 35.3 mg/kg | – | inactive | –
C[C@@H]1CN(C(=O)N2c3cc(Cl)ccc3-n3cnc(C(=O)OC(C)(C)C)c3C2(C)C)C[C@H](C)N1C | 2.6 | – | 84% | 1.43 | – | 39.7 nM | 0.68 | > 30 mg/kg | 0.6 mg/kg | 38% | – | Active
C[C@@H]1CN(C(=O)N2Cc3c(C(=O)OC(C)(C)C)ncn3-c3ccc(Cl)cc32)C[C@H](C)N1CC(F)(F)F | 0 | – | 19% | 0.67 | 0.5 | 37.8 nM | – | > 30 mg/kg | 42 mg/kg | – | inactive | –
C[C@@H]1CN(C(=O)N2c3cc(Cl)ccc3-n3cnc(C(=O)OC(C)(C)C)c3C2(C)C)C[C@H](C)N1 | 0.96 | – | 94% | 1.23 | – | 19.9 nM | 1.08 | – | 0.4 mg/kg | 30% | – | Active
CN1CCN(C(=O)N2Cc3c(C(=O)OC(C)(C)C)ncn3-c3ccc(Cl)cc32)CC1 | 0.98 | – | 29% | 0.57 | – | 10.9 nM | 0.44 | 11 mg/kg | 7.4 mg/kg | 94% | – | –
Cc1ccc2c(c1)N(C(=O)N1C[C@@H](C)N(C)[C@@H](C)C1)Cc1c(C(=O)OC(C)(C)C)ncn1-2 | 1.37 | – | 64% | 0.11 | – | 9.5 nM | 0.56 | > 30 mg/kg | 1.6 mg/kg | 57% | – | Active

More lines, in order of falling Ki [10], values ahead:

Change in Cl- current [1] | Shift [3] | inhibition [6] | Shift [7] | Change in Cl- current [8] | Ki [10] | Change in Cl- current [11] | SMILES | ED50 (Mus musculus [2]) | ED50 (Rattus norvegicus) | Control (Mus musculus [4]) | Acute electroshock activity (Mus musculus [5]) | Acute electroshock activity (Mus musculus [9])
1 | – | – | 0.41 | 0.5 | 277 nM | – | C[C@H]1CN(C(=O)N2Cc3c(C(=O)OC(C)(C)C)ncn3-c3ccc(C(F)(F)F)cc32)C[C@H](C)N1 | > 30 mg/kg | 39.7 mg/kg | – | – | Active
1.3 | – | 17% | 0.77 | 1.3 | 25.6 nM | – | Cc1ccc2c(c1)N(C(=O)N1C[C@H](C)N[C@@H](C)C1)Cc1c(C(=O)OC(C)(C)C)ncn1-2 | > 30 mg/kg | 7.4 mg/kg | 79% | – | Active
0.83 | – | 3.4% | 0.32 | 0.35 | 15.1 nM | – | CC(C)(C)OC(=O)c1ncn2c1CN(C(=O)N1CCN(c3ccccn3)CC1)c1cc(Cl)ccc1-2 | > 30 mg/kg | > 50 mg/kg | – | – | Active
1 | – | 10% | 0.81 | 0.8 | 10.9 nM | – | CC(C)(C)OC(=O)c1ncn2c1CN(C(=O)N1CCN(CC(F)(F)F)CC1)c1cc(Cl)ccc1-2 | > 30 mg/kg | > 50 mg/kg | – | inactive | –
0.3 | – | 55% | 0.38 | 0.84 | 4.66 nM | 0.1 | Cc1ccc2c(c1)N(C(=O)N1C[C@@H](C)N[C@@H](C)C1)Cc1c(C(=O)OC(C)(C)C)ncn1-2 | > 30 mg/kg | – | 73% | – | Active
0.79 | – | 22% | 0.94 | – | 4.66 nM | – | CC(=O)N1[C@H](C)CN(C(=O)N2Cc3c(C(=O)OC(C)(C)C)ncn3-c3ccc(Cl)cc32)C[C@@H]1C | > 30 mg/kg | 14.8 mg/kg | – | – | Active
0.17 | – | 68% | 0.18 | 0.5 | 4.48 nM | – | CC1CN(C(=O)N2Cc3c(C(=O)OC(C)(C)C)ncn3-c3ccc(Cl)cc32)CCN1 (stereo not drawn) | > 30 mg/kg | 8.8 mg/kg | – | – | Active
1.14 | – | 47% | 0.77 | – | 3.2 nM | – | CC1(C)CN(C(=O)N2Cc3c(C(=O)OC(C)(C)C)ncn3-c3ccc(Cl)cc32)CC(C)(C)N1 | > 30 mg/kg | 3.7 mg/kg | 40% | – | Active
0 | – | 13% | -0.01 | 0.33 | 3.03 nM | – | CC1(C)CN(C(=O)N2Cc3c(C(=O)OC(C)(C)C)ncn3-c3ccc(Cl)cc32)CCN1 | > 30 mg/kg | > 50 mg/kg | – | inactive | –
